Our source for the MIC, MFC and IC50 values is ChEMBL document CHEMBL1136527, “Antifungal activity of a Candida albicans GGTase I inhibitor-alanine conjugate. Inhibition of Rho1p prenylation in C. albicans” (Bioorg Med Chem Lett, 2003).

The test system of assay [1] is Candida albicans. Kind of assay: Inhibitory of Candida albicans. The assay is classed as functional. The procedure, abridged: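 MIC against C. albicans SC5314 in YNBGlc medium: yeast nitrogen base without amino acids, supplemented with histidine, methionine, tryptophan, glutamine and 2% glucose.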
The test system of assay [2] is Candida albicans. Kind of assay: Fungicidal activity against Candida albicans. It counts as functional.
Assay [3] deals with Protein farnesyltransferase (Candida albicans). Briefly: Inhibition of Candida albicans Farnesyltransferase.
Assay [4] addresses Geranylgeranyl transferase type I (Candida albicans). Briefly: Inhibition of Candida albicans Geranylgeranyl transferase type I.
In assay [5] the test system is Candida albicans. Briefly: Inhibition of Candida albicans after addition of amino acids at 1 mM. It counts as functional. In short, it runs like this:
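MIC against C. albicans SC5314 in YNBGlc medium (YNB without amino acids plus histidine, methionine, tryptophan, glutamine, 2% glucose), further supplemented with an amino acid mixture at 1mM final, to compete for permease uptake.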

Structures are written as SMILES. Converted amounts (≈) assume the structure as drawn.

One may read the MIC as the least concentration at which growth counts as inhibited. A lower MIC goes with a more susceptible organism. For orientation: MFC means the smallest concentration meeting the test's criterion for killing the fungus. A low value points to greater fungicidal potency. As a reminder, the IC50 is the midpoint of a concentration-inhibition curve. The low end stands for greater potency, the high end for weaker potency. `CC(C)C[C@H](NC(=O)C1(c2ccccc2)CCN(C(=O)[C@@H](N)CS)CC1)C(=O)O` yielded an MIC against Candida albicans [1] of more than 128 mg/L. In addition, in the assay with Candida albicans [2], the MFC was more than 128 mg/L. The IC50 in assay [3] was 0.2 µM; in assay [4] it was less than 0.005 µM.

For the molecule `COC(=O)[C@H](CC(C)C)NC(=O)C1(c2ccccc2)CCN(C(=O)[C@@H](N)CS)CC1`, in the assay on Candida albicans [1], the MIC was more than 128 mg/L. For the same molecule, the MFC in the assay with Candida albicans [2] is more than 128 mg/L. Moreover, inhibition in assay [4] was half-maximal at 0.005 µM (IC50).

Consider `CC(C)C[C@H](NC(=O)C1(c2ccccc2)CCN(C(=O)[C@@H](N)CS)CC1)C(=O)N[C@@H](C)C(=O)O`, for which the values for the MIC in the assay with Candida albicans [1] and against Candida albicans [5] were 1 mg/L (≈ 2.03 µM) and more than 64 mg/L, respectively. This molecule also showed an MFC with Candida albicans [2] of 2 mg/L (≈ 4.06 µM). For the same molecule, the IC50 in assay [3] turned out to be 3 µM; in assay [4], 0.01 µM.
